Measurements reported in paper PMC5218545 (Angewandte Chemie (International ed. in English), 2016).

Legend:
Type in all cases: biochemical
[1] = target: T1, endogenous 15-LOX-1 in HeLa cell lysate (Homo sapiens, UniProt P16050); assay: Activity-based labeling in HeLa cell lysate; conditions: inhibitor 90 μM; bands also characterized by the 15-LOX-1 antibody
T1 sequence (P16050 1-662): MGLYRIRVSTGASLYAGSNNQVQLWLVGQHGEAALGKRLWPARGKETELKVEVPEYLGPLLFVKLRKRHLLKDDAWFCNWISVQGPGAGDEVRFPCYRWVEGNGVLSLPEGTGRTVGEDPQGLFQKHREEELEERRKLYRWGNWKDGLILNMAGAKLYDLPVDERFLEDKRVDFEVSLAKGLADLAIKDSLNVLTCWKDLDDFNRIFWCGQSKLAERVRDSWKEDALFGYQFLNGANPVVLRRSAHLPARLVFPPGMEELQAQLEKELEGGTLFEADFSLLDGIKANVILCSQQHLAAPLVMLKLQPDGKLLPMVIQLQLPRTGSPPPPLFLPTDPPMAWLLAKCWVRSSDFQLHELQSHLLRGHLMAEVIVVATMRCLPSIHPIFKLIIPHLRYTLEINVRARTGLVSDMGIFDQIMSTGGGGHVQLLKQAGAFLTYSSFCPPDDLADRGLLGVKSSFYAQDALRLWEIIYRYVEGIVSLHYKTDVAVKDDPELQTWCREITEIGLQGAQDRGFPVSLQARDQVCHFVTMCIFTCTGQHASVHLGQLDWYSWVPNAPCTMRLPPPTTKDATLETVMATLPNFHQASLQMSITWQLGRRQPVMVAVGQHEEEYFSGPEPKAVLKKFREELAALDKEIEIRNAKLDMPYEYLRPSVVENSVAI
How it was run: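 HeLa cell lysate: endogenous enzyme preincubated with inhibitors at 90 μM, then labeled with an alkene-tagged bis-alkyne probe. Biotinylation by oxidative Heck reaction with biotinyl phenyl boronic acid. Blots were first probed with 15-LOX antibody, then stripped and developed with HRP-conjugated streptavidin by on-blot luminescence. Included no-probe controls.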

[2] = target: T2, 15-LOX-1 in tissue lysates from different mice organs (Mus musculus, UniProt P39654); assay: Activity-based labeling in mouse tissue lysates; conditions: inhibitor 90 μM, three characteristic bands
T2 sequence (P39654 1-663): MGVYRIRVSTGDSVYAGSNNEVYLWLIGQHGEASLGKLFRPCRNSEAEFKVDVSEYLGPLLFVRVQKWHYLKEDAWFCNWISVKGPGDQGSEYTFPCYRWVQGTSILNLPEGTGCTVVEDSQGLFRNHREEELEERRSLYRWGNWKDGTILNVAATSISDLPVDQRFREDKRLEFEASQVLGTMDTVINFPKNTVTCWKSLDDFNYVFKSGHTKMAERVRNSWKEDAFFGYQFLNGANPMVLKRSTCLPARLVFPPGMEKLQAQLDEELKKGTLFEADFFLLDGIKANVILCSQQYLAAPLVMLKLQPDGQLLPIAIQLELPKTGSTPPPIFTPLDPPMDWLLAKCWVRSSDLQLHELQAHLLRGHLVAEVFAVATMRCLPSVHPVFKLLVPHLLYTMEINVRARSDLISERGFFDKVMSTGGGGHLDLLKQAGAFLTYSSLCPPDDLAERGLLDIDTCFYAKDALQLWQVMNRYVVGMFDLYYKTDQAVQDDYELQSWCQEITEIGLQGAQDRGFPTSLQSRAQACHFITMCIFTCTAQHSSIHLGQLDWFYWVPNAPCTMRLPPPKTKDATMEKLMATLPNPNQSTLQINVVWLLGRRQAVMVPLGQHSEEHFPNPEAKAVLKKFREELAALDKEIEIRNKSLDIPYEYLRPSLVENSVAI
How it was run: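 Mouse heart tissue lysate: endogenous enzyme preincubated with inhibitors at 90 μM, then labeled with an alkene-tagged bis-alkyne probe. The probe was biotinylated by oxidative Heck coupling with biotinyl phenyl boronic acid. Labeled proteins were detected on blot with HRP-conjugated streptavidin luminescence.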

[3] = target: T3, recombinant purified enzyme 15-LOX-1 (Homo sapiens, UniProt P16050); assay: ABPP two-step labeling of recombinant purified 15-LOX-1; conditions: 10 min incubation with inhibitor, then 2 min with probe N144
T3 sequence (P16050 1-662): T1 sequence (P16050 1-662)
How it was run: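 Recombinant purified human 15-LOX-1 preincubated 10 min with a reversible 15-LOX-1 inhibitor or a 5-LOX inhibitor as control. Then 2 min with an alkene-tagged bis-alkyne probe. Biotinyl phenyl boronic acid was attached to the terminal alkene by oxidative Heck reaction. Equal enzyme amounts were run on Western blot and detected by HRP-streptavidin luminescence, alongside Coomassie staining and no-probe controls.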

Row | Structure (SMILES) | effect of inhibitor on N144 labeling in HeLa cell lysates [1] | effect of inhibitor on N144 labeling in mouse heart lysate [2] | effect of inhibitor pre-incubation on N144 labeling of recombinant 15-LOX-1 [3]
1 | c1ccc2c(c1)SCc1c-2[nH]c2ccccc12 [PD-146176] | decrease of the labeling | reduced labeling | labeling was clearly inhibited
2 | CC(c1cc2ccccc2s1)N(O)C(N)=O (stereo not shown) [Zileuton] |  |  | did not affect the labeling
